ChEMBL document CHEMBL1124175, “Stereoisomers of allenic amines as inactivators of monoamine oxidase type B. Stereochemical probes of the active site” (J Med Chem, 1988)

Legend:
[1] = molecular target: T1, Amine oxidase [flavin-containing] B (Bos taurus, UniProt P56560); experiment: Inhibitory activity against Monoamine Oxidase B of Bovine liver in competitive inhibition assay at 25 degree C (pH=7.4)
T1 sequence (P56560 whole entry): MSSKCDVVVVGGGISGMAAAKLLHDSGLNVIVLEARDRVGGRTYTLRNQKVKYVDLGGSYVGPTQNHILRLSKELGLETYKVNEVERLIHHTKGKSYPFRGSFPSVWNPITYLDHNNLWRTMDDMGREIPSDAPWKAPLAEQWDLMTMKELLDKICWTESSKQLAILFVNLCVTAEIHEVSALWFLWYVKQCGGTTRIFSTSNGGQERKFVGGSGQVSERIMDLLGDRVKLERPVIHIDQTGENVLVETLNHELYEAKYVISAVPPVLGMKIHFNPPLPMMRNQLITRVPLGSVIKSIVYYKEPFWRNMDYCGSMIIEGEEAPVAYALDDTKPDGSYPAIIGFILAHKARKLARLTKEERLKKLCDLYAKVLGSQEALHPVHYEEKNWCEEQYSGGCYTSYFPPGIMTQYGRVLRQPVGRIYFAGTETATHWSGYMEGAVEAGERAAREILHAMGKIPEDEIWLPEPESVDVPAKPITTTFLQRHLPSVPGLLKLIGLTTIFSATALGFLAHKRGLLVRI

[2] = molecular target: T1, Amine oxidase [flavin-containing] B; experiment: In vitro inhibition of bovine monoamine oxidase B.
Method in brief: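 Beef liver mitochondrial MAO was purified and assayed spectrophotometrically in 67 mM potassium phosphate, pH 7.2, at 25 °C. MAO (0.002 unit) was run with benzylamine hydrochloride (100, 200, 300 or 400 µM) and inhibitor at various concentrations. Initial rates of benzaldehyde formation were read at 250 nm, four replicates per combination, and competitive Ki was fitted from the initial rates.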

[3] = molecular target: T1, Amine oxidase [flavin-containing] B; experiment: Kinetic parameter for the time dependent inhibition of Bovine liver Monoamine Oxidase B at 25 degrees C (pH= 7.4).; conditions: cattle; for kinact: read-out: k2 (converted)
Method in brief: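 Purified beef liver mitochondrial MAO (0.02 unit) was preincubated at 25 °C in 50 mM potassium phosphate, pH 7.4, with allenic amine (1 µM-10 mM). Aliquots taken over time were assayed in duplicate for residual activity against benzylamine at 250 nm. kobsd came from nonlinear fit to E = E0 exp(-kobsd t) + E∞, and k2 and Ki by Kitz-Wilson analysis. For slow inactivators, k2 came from kobsd at one concentration plus a separately measured competitive Ki.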

[4] = molecular target: T2, Amine oxidase [flavin-containing] B (Rattus norvegicus, UniProt P19643); experiment: Competitive inhibition of Rat liver Monoamine Oxidase B at 30 degree C (pH= 7.2)
T2 sequence (P19643 whole entry): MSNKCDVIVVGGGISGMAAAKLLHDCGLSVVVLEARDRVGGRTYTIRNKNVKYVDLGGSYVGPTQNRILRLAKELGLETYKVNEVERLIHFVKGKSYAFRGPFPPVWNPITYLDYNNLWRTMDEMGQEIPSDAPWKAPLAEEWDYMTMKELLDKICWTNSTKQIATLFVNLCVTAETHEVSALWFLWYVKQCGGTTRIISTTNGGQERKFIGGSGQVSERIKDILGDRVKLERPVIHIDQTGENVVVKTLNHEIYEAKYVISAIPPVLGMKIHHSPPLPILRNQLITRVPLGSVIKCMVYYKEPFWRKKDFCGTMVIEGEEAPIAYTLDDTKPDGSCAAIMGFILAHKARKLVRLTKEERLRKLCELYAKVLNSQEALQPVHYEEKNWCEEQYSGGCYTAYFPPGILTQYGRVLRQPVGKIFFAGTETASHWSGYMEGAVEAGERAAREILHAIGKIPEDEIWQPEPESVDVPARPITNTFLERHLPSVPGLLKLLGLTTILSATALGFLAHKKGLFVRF

[5] = molecular target: T2, Amine oxidase [flavin-containing] B; experiment: Competitive inhibition of Rat liver Monoamine Oxidase B at 37 degree C (pH= 7.4)
Bos taurus = organism: Bos taurus; experiment: Competitive inhibition of Bovine liver MAO-B at […]; type: functional

Compound	Ki [1] [µM]	Ki [2] [µM]	k2 [3] [min⁻¹]	further results
CN[C@H](C)c1ccccc1	630			
CC=C=CCN(C)Cc1ccccc1.O=C(O)C(=O)O (stereo in doubt; 2 (R))		200	1	
CC=C=CCN(C)CCc1ccccc1 (stereo in doubt; 4 (R))		430	0.99	
C[C@H](N)Cc1ccccc1 [DEXTROAMPHETAMINE]	300			Ki [4]: 580 µM; Ki [5]: 160 µM
CC=C=CCN(C)CCc1ccccc1 (stereo in doubt; 4 (S))		650	0.13	
CC=C=CCN(C)C (stereo in doubt; 1 (S))		100	0.29	
CN[C@@H]1CCCc2ccccc21	12			
CN[C@@H](C)Cc1ccccc1 [METHAMPHETAMINE]	550			Ki [5]: 270 µM
C[C@@H](N)c1ccccc1		190		
CN[C@H](C)Cc1ccccc1	800			Ki [5]: 550 µM
C[C@H](N)c1ccccc1	520			Ki (Bos taurus): 150 µM
C[C@@H](N)Cc1ccccc1 [LEVAMFETAMINE]	380			Ki [4]: 760 µM; Ki [5]: 180 µM
CN[C@H]1CCCc2ccccc21	1.4			
CC=C=CCN(C)[C@@H]1CCCc2ccccc21 (mixture of isomers)		250	0.13	
CC=C=CCN(C)[C@H](C)c1ccccc1 (stereo in doubt)		730	0.61	
CC=C=CCN(C)[C@@H](C)c1ccccc1 (mixture of isomers)		2600	0.012	
CC=C=CCN(C)C (stereo in doubt; 1 (R))		59		kinact [3]: 0.00367 s⁻¹
CC=C=CCN(C)[C@@H]1CCCc2ccccc21 (stereo in doubt)		200	0.8	
CC=C=CCN(C)C[C@@H](C)c1ccccc1 (mixture of isomers)		690		kinact [3]: 0.000117 s⁻¹
CC=C=CCN(C)[C@H]1CCCc2ccccc21 (stereo in doubt)		150	0.0006	
CC=C=CCN(C)[C@H]1CCCc2ccccc21 (mixture of isomers)		150	0.012	
CC=C=CCN(C)Cc1ccccc1.O=C(O)C(=O)O (stereo in doubt; 2 (S))		820	0.16	
CC=C=CCN(C)[C@@H](C)c1ccccc1 (stereo in doubt)		1100		kinact [3]: 0.000117 s⁻¹
CC=C=CCN(C)C[C@H](C)c1ccccc1 (mixture of isomers)		180		kinact [3]: 0.00015 s⁻¹
CC=C=CCN(C)[C@H](C)c1ccccc1 (mixture of isomers)		1800		kinact [3]: 0.00733 s⁻¹
CN[C@@H](C)c1ccccc1	1600			
